MrgX1 ag – human MrgX1 receptor agonism, primary screen. Q96LB2. MrgX1-HEK293 cells, Fluo-4 calcium fluorescence, agonist mode; stronger effect = higher value. actives 0.44% (n = 310,000). B-score at 10 µM;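 active means calcium response B-score plate-corrected fluorescence ratio at least 3 library SD, with starting fluorescence B-score inside 5 SD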
Target sequence (Q96LB2 whole entry, looked up): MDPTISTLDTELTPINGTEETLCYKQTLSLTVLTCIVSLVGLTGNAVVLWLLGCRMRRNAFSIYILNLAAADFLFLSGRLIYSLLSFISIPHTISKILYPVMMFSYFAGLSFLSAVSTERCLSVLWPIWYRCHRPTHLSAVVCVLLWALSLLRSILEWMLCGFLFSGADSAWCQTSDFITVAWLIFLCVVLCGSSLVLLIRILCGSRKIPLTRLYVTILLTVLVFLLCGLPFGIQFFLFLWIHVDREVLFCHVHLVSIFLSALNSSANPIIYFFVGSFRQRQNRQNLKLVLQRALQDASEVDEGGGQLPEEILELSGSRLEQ
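Assay system: MrgX1-expressing HEK293 cells / Amount: fifteen thousand cells per well / Doses: test compound in the initial addition of three / Timing: cells plated overnight, dye loaded 0.5 h 37 °C, 0.5 h room temperature / Technique: kinetic calcium dye fluorescence, Fluo-4 NW / Control set: positive and negative controls per plate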
MrgX1 allo act – allosterically activates human MrgX1 receptor signaling; actives 0.63% (n = 310,000); AID 588675; B-score at 10 µM; MrgX1-HEK293, Fluo-4 calcium flux, FDSS; stronger effect = higher value;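 active means plate-corrected calcium response at least 3 library SD above typical, normal starting fluorescence, not activating the receptor alone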;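 further: compound read alongside a low EC10 to EC30 dose of BAM8-22 agonist; peak minus trough fluorescence over baseline measured at the second addition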
RGS4 block – human RGS4 inhibition; P49798; HEK293 M3R/RGS4 inducible, Fluo-4 calcium flux; stronger effect = higher value; triggered by carbachol at its EC20; B-score at 10 µM; actives 0.45% (n = 310,000);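 active means B-score, a plate-corrected calcium signal, over three deviations above library mean, with baseline fluorescence within five deviations of library mean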;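 further: RGS4 expression induced by doxycycline in cells with stable M3 receptor; B-score is computed from the integrated fluorescence ratio over baseline after carbachol; higher B-score means a larger calcium signal and so more RGS4 inhibition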
Target sequence (P49798 whole entry, looked up): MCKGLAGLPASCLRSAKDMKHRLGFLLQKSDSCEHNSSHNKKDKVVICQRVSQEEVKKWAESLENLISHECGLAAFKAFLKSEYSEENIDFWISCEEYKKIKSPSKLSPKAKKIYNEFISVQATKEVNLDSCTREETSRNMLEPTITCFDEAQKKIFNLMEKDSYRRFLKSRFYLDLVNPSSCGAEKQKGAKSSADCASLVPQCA
MrgX1 antagonist – human MrgX1 receptor antagonism, primary screen | Q96LB2 | MRGX1-HEK293 calcium flux, Fluo-4, BAM8-22 antagonism; stronger effect = lower value | B-score at 10 µM | actives 1.3% (n = 310,000);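 active means calcium-response B-score plate-corrected more than 3 library SD below zero, starting fluorescence within 5 deviations, no agonist response on first addition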;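 further: peak minus trough fluorescence over baseline after final BAM8-22 challenge near maximal dose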
RGS4 pot – potentiators or activators of RGS4 | B-score at 10 µM | HEK293 M3R/inducible RGS4, carbachol calcium flux Fluo4; stronger effect = lower value | actives 0.92% (n = 310,000);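 active means B-score of the integrated calcium signal more than 4 SD below the library mean, with starting fluorescence not abnormally high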;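 further: negative B-score means reduced calcium response which marks RGS4 activation or potentiation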
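test system = HEK293 cells with stable M3R and inducible RGS4 | schedule = recording 10 s baseline at 1 Hz, 100 s post-agonist | technique = Fluo4-AM (2 µM) calcium-flux fluorescence, kinetic read | measure = Agonist-evoked peak-minus-minimum fluorescence over baseline, integrated ratio, B score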
MrgX1 PAM conf – reconfirmed allosteric activator of human MrgX1 receptor; shares compounds with MrgX1 allo act; MrgX1-HEK293, Fluo-4 calcium fluorescence, FDSS; activation (ratio percentage), % at 10 µM; actives 13% (n = 1,200); AID 602413;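 active means ratio at least 3 SD above the weak peptide control, stable starting fluorescence, no direct agonism earlier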;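 further: compound followed by low BAM8-22 agonist challenge near EC20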
HEK293 Ca flux – MrgX1 antagonist counter-screen hit in parental HEK293 cells; AID 624111; shares compounds with MrgX1 antagonist; fluorescence ratio F(max-min)/F0 at 10 µM; Fluo-4 calcium fluorescence, FDSS; actives 2% (n = 4,000);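 active means duplicate-averaged calcium fluorescence ratio at least three times the standard deviation of buffer wells, a nonspecific response in parental cells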
HEK293 Ca counter – counter-screen for MrgX1 allosteric activators: effect in parental HEK293 cells; shares compounds with MrgX1 antagonist; parental HEK293 calcium flux, Fluo-4 fluorescence ratio; stronger effect = higher value; fluorescence ratio F(max-min)/F0 at 10 µM; actives 0.4% (n = 4,000);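 active means calcium fluorescence ratio, averaged over duplicates, at least 3 SD of the buffer-well ratio, meaning a nonspecific response in receptor-free cells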;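 further: untransfected parental HEK293 lacking MrgX1 used as counterscreen for MrgX1 allosteric activators; fluorescence change taken during the second addition on a kinetic imager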
HEK293 Ca cntr2 – MrgX1 activator counter-screen hit in parental HEK293 cells | Fluo-4 calcium fluorescence (FDSS); stronger effect = higher value | shares compounds with MrgX1 antagonist | actives 8.7% (n = 4,000) | fluorescence ratio F(max-min)/F0 at 10 µM | AID 624115;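 active means calcium fluorescence ratio at least three times the spread of buffer wells, meaning a non-specific response in parental cells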
Each line names hits and unclear results; the compound was inactive in the other large screens (follow-up assays come after a bar, where shown). A selection: hits, their analogues and other compounds. The true share with any hit is near 3.5%.

Cc1ccc(CN2CCN(C3CCOCC3)CC2CCO)cc1 (stereo unspecified)	MrgX1 allo act 8.87 | MrgX1 PAM conf inactive | HEK293 Ca flux inactive | HEK293 Ca counter inactive | HEK293 Ca cntr2 inactive
O=[N+]([O-])c1ccc(Cl)c(S(=O)(=O)Nc2ccc(-c3ccc(N4CCCC4)nn3)cc2)c1	none
O=C(CSC1=NCCN1)NC(c1ccccc1)c1ccccc1	MrgX1 allo act 13.4 | MrgX1 PAM conf inactive | HEK293 Ca flux inactive | HEK293 Ca counter inactive | HEK293 Ca cntr2 inactive
Cc1ccc(C(=O)Nc2cccc(C(=O)N3CCOCC3)c2)cc1Cl	none
C=CCNc1nc(SCC=C)nc2ccsc12	MrgX1 allo act 7.4 | MrgX1 PAM conf inactive | HEK293 Ca flux inactive | HEK293 Ca counter inactive | HEK293 Ca cntr2 inactive
[S-]c1nnc(-c2ccc(Br)cc2)n1-c1ccccc1.[Zn+2]	none
CSc1nsc2nc(=O)c(/C=C3\C=Nc4ccccc43)c(N)n12	MrgX1 allo act 57.1 | MrgX1 PAM conf 15.1% | HEK293 Ca flux inactive | HEK293 Ca counter inactive | HEK293 Ca cntr2 inactive
O=C(NCC1CCCO1)C(Cc1ccccc1)N1C(=O)C2C3C=CC(C4CC34)C2C1=O (stereo unspecified)	none
O=C(c1ccccc1F)N1CCN(c2cccc(C(F)(F)F)c2)CC1	none
CN(CC(=O)Nc1ccc(Cl)c(C(F)(F)F)c1)C(=O)CCN1C(=O)C2CC=CCC2C1=O (stereo unspecified)	none
CS(=O)(=O)n1nc(OC(=O)c2cccc3ccccc23)cc1N	MrgX1 allo act 6.54 | MrgX1 PAM conf 14.0% | HEK293 Ca flux inactive | HEK293 Ca counter inactive | HEK293 Ca cntr2 inactive
O=C(Nc1cccc(-c2csc(Nc3cccc(C(F)(F)F)c3)n2)c1)c1ccccc1	none
O=C(CN1C(=O)COc2ccc(S(=O)(=O)N3CCOCC3)cc21)NCc1ccccn1	none
O=C1NC(=Nc2ccccc2Cl)S/C1=C\c1ccc(C(=O)O)cc1	none
CC(C)(CO)NCC(O)COc1ccc2c(c1)CCC2 (stereo unspecified)	none
CCC(C)(C)NC(=O)C(c1ccc(OC)cc1)N(C(=O)CCC(=O)Nc1cc(C)on1)c1ccc2c(c1)OCCO2 (stereo unspecified)	none
CC(C)C(O)(c1ccccc1)C(CN1CCOCC1)c1ccccc1 (stereo unspecified)	MrgX1 allo act 8.36 | MrgX1 PAM conf inactive | HEK293 Ca flux inactive | HEK293 Ca counter inactive | HEK293 Ca cntr2 inactive
CCCCCCn1c(N2CCCC2)nc2c1c(=O)[nH]c(=O)n2C	MrgX1 allo act 11.9 | MrgX1 PAM conf 9.9% | HEK293 Ca flux inactive | HEK293 Ca counter inactive | HEK293 Ca cntr2 inactive
CCN1/C(=C/C=C/C=C/c2sc3ccccc3[n+]2CC)Sc2ccccc21	none
COc1ccc(-c2[nH]ncc2-c2cnn(-c3ccccc3)c2)c(O)c1	MrgX1 allo act 9.4 | MrgX1 PAM conf inactive | HEK293 Ca flux inactive | HEK293 Ca counter inactive | HEK293 Ca cntr2 inactive
CC(C)NCC(O)c1ccc2ccccc2c1 (stereo unspecified)	none (no result: RGS4 block, RGS4 pot)
O=C(Nc1nc2c(F)cc(F)cc2s1)c1ccco1	MrgX1 allo act 15.6 | MrgX1 PAM conf inactive | HEK293 Ca flux inactive | HEK293 Ca counter inactive | HEK293 Ca cntr2 inactive
CCOC(=O)N1CCN(C(=O)C2CCC(=O)N(Cc3cccc(C(F)(F)F)c3)C2)CC1 (stereo unspecified)	none
Cc1cc(C)nc(CCNC(=O)CC2C(=O)NCCN2Cc2ccccc2)n1 (stereo unspecified)	none
CCC1=NN2C(=N)/C(=C\c3ccc(SCc4ccco4)o3)C(=O)N=C2S1	MrgX1 allo act 22 | MrgX1 PAM conf inactive | HEK293 Ca flux inactive | HEK293 Ca counter inactive | HEK293 Ca cntr2 57
COc1ccccc1-n1cc(-c2ccccc2)c2c(=S)nc[nH]c21	MrgX1 allo act 16.4 | MrgX1 PAM conf inactive | HEK293 Ca flux inactive | HEK293 Ca counter inactive | HEK293 Ca cntr2 inactive
CCC1=NN(C(=O)c2ccccc2O)C(O)(c2ccccc2)C1 (stereo unspecified)	none
CCOC(=O)c1cc(-c2ccc(OC)cc2)nn1-c1ccc(C(=O)O)cc1	MrgX1 allo act 6.5 | MrgX1 PAM conf inactive | HEK293 Ca flux inactive | HEK293 Ca counter inactive | HEK293 Ca cntr2 inactive
CC1Sc2ccc(S(=O)(=O)N3CCC(C(=O)NCC(C)c4ccccc4)CC3)cc2NC1=O (stereo unspecified)	none
CCC(CC)C(=O)NCCCN1CCOCC1	none
Cc1ccc(N(Cc2cc3ccc(C)cc3[nH]c2=O)S(=O)(=O)c2ccccc2)cc1	none
Cc1ccc(N2CC(C)Cn3c2nc2c3c(=O)[nH]c(=O)n2C)cc1C (stereo unspecified)	none
COC(=O)c1ccc(N2C(=O)CC(Sc3n[nH]c(C)n3)C2=O)cc1 (stereo unspecified)	MrgX1 allo act 7.79 | MrgX1 PAM conf inactive | HEK293 Ca flux inactive | HEK293 Ca counter inactive | HEK293 Ca cntr2 inactive
CC1CN(CCOc2ccccc2C(C)C)CC(C)O1 (stereo unspecified)	none
COc1ccc(/C=N\NC(=O)c2ccccc2)cc1COc1ccccc1	none
COc1cc(C2C(C(=O)/C=C/c3ccccc3)=C(O)C(=O)N2c2ccccn2)ccc1O (stereo unspecified)	none
Cc1ccc(CC(=O)Nc2ccccc2-c2ccccc2)cc1C	MrgX1 allo act 21.2 | MrgX1 PAM conf inactive | HEK293 Ca flux inactive | HEK293 Ca counter inactive | HEK293 Ca cntr2 inactive
Cc1ccc(C(=O)C2=C(O)C(=O)N(Cc3ccco3)C2c2cccc(Br)c2)o1 (stereo unspecified)	none
COc1ccc(C(C)=O)cc1Cn1cnc2c(cnn2C)c1=O	MrgX1 allo act 11.4 | MrgX1 PAM conf inactive | HEK293 Ca flux inactive | HEK293 Ca counter inactive | HEK293 Ca cntr2 inactive
CC1CCC2(CC1)C(Nc1cccc(Cl)c1)=NC(=S)N2CC#N (stereo unspecified)	MrgX1 allo act 8.34 | MrgX1 PAM conf inactive | HEK293 Ca flux inactive | HEK293 Ca counter inactive | HEK293 Ca cntr2 inactive
O=C(COc1ccc(Cl)cc1Cl)Nc1cccnc1	MrgX1 allo act 8.7 | MrgX1 PAM conf inactive | HEK293 Ca flux inactive | HEK293 Ca counter inactive | HEK293 Ca cntr2 inactive
CS(=O)(=O)N(CC(=O)Nc1cccc([N+](=O)[O-])c1)c1ccccc1	none
O=C(C1CCCO1)N1CCN(S(=O)(=O)c2ccc(Cl)cc2)CC1 (stereo unspecified)	MrgX1 allo act 15 | MrgX1 PAM conf inactive | HEK293 Ca flux inactive | HEK293 Ca counter inactive | HEK293 Ca cntr2 inactive
C=C(C)COc1ccc(-c2[nH]ncc2-c2ccccc2)c(O)c1	MrgX1 allo act 16 | MrgX1 PAM conf 14% | HEK293 Ca flux inactive | HEK293 Ca counter inactive | HEK293 Ca cntr2 inactive

Screening data (PubChem BioAssay)
